Experimental data: ChEMBL document CHEMBL1148429, “Penicillin-derived inhibitors that simultaneously target both metallo- and serine-beta-lactamases” (Bioorg Med Chem Lett, 2004)
In brackets after ≈: the same amount, converted by molar mass. Blank lines part the entries; values can stand above or below the compound they belong to.

How the values were obtained:
Beta-lactamase L1 = Beta-lactamase L1 (Stenotrophomonas maltophilia, UniProt P52700); test: Beta-Lactamase Inhibition of metallo-beta-lactamase representative class B (L1) enzyme
Chain of Beta-lactamase L1 (P52700 whole entry): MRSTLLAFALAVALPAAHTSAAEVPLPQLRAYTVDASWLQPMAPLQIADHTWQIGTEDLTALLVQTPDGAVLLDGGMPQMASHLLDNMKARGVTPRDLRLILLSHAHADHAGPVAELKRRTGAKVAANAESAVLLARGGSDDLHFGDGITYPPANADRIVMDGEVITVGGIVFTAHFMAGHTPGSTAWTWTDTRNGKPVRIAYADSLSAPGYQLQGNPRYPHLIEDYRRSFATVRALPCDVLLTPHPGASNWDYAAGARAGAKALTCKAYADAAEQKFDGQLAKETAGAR
Procedure, shortened: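 For the metallo enzyme, inhibitor and enzyme were preincubated for 4 min. Concentrated nitrocefin was then added to give the final assay volume, and IC50 was determined.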

[1] = molecular target: Beta-lactamase TEM (Escherichia coli) (UniProt P62593); test: Beta-Lactamase inhibitory activity against representative class A (TEM-1) serine enzyme from Escherichia coli ATCC 35218 in presence of Piperacillin
Chain of Beta-lactamase TEM (Escherichia coli) (P62593 whole entry): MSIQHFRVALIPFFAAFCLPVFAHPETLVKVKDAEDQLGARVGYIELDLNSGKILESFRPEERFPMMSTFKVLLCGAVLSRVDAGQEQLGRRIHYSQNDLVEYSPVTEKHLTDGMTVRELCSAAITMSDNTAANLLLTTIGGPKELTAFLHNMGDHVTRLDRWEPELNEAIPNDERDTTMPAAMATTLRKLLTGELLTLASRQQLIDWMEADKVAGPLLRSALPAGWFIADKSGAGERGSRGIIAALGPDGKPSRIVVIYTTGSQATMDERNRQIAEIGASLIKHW
Procedure, shortened: (§1)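 MIC of piperacillin against β-lactamase-producing strains, with the piperacillin concentration varied and the inhibitor held constant at […].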

Staphylococcus aureus = test: Antibacterial activity was determined against the Staphylococcus aureus ATCC 29213 in presence of Piperacillin; type: functional; procedure, shortened: as §1
[2] = molecular target: Beta-lactamase (Escherichia coli K-12) (UniProt P00811)
Chain of Beta-lactamase (Escherichia coli K-12) (P00811 whole entry): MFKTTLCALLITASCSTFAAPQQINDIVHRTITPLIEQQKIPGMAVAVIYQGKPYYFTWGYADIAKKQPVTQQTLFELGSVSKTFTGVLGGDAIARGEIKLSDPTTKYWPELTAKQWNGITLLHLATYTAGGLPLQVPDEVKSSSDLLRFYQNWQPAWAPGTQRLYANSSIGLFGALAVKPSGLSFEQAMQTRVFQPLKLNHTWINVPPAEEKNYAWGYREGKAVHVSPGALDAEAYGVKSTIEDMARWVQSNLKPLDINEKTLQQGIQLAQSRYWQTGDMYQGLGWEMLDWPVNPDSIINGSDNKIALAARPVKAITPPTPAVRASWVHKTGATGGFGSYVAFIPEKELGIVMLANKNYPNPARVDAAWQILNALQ

[3] = molecular target: T1, Metallo-beta-lactamase type 2 (Bacillus cereus, UniProt P14488); test: Inhibition of class B (BCII) metallo-beta-lactamase representative enzyme
T1 sequence (P14488 whole entry): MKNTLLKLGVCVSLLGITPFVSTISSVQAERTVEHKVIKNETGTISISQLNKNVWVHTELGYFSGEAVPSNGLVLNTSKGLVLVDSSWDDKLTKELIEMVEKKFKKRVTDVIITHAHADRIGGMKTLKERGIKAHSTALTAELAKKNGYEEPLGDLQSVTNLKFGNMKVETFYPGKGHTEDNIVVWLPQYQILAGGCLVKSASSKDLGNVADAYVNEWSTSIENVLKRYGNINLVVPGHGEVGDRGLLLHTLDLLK
Procedure, shortened: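 BCII metallo-β-lactamase assay: inhibitor and enzyme incubated together for 4 min in 970 µL, then concentrated nitrocefin added to 1 mL final volume. IC50 determined from nitrocefin hydrolysis.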

Escherichia coli [4] = test: Synergic activity against IMP-1 beta lactamase produced by Escherichia coli in presence of Piperacillin and Tazobactam; S = susceptible; type: functional
Procedure, shortened: (§2)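 Synergy with piperacillin against metallo-β-lactamase-producing strains (IMP-1; SPM-1, VIM-1 or VIM-7 carriers). The initial screen used […] at a 1:1 antibiotic:inhibitor ratio. Inhibitor was tested with tazobactam or DVR-II-183 added as a serine β-lactamase inhibitor, or without one.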

Pseudomonas aeruginosa [5] = test: Synergistic activity against SPM-1 beta lactamase produced by Pseudomonas aeruginosa in presence of Piperacillin and Tazobactam; R = Resistant
Pseudomonas aeruginosa [6] = test: Synergistic activity against VIM-7 beta lactamase produced by Pseudomonas aeruginosa in presence of Piperacillin and Tazobactam; R = Resistant
Beta-lactamase TEM = Beta-lactamase TEM (Escherichia coli, UniProt P62593); test: Beta-Lactamase inhibitory activity against representative class A (TEM-1) serine enzyme
Chain of Beta-lactamase TEM (P62593 whole entry): as the sequence (P62593 whole entry) above
Procedure, shortened: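 Serine β-lactamase assay: inhibitor preincubated with enzyme for 4 min in 100 µL, then an aliquot transferred into dilute nitrocefin substrate (1 mL final). IC50 is expressed as the inhibitor concentration in the 100 µL incubation, from multiple experiments.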

Pseudomonas aeruginosa [7] = test: Synergistic activity against VIM-1 beta lactamase produced by Pseudomonas aeruginosa in presence of Piperacillin and Tazobactam; R = Resistant
Pseudomonas aeruginosa [8] = test: Synergistic activity against VIM-7 beta lactamase produced by Pseudomonas aeruginosa in presence of Piperacillin; R = Resistant
[9] = Synergistic activity against VIM-7 beta lactamase produced by Escherichia coli in presence of Piperacillin; type: functional, plasmodium aeruginosa; conditions: Pseudomonas aeruginosa
Escherichia coli [10] = test: Synergic activity against IMP-1 beta lactamase produced by Escherichia coli in presence of Piperacillin; S = susceptible; type: functional; procedure, shortened: as §2
[11] = Synergistic activity against VIM-1 beta lactamase produced by Pseudomonas aeruginosa in presence of Piperacillin
Escherichia coli [12] = test: Synergic activity against IMP-1 beta lactamase producing Escherichia coli in presence of Piperacillin and compound 48; S = susceptible; type: functional; procedure, shortened: as §2
[13] = Synergistic activity against VIM-1 beta lactamase produced by Pseudomonas aeruginosa in presence of Piperacillin and DVRII183
[14] = Synergistic activity against SPM-1 beta lactamase produced by Pseudomonas aeruginosa in presence of Piperacillin and Tazobactam
Pseudomonas aeruginosa [15] = test: Synergistic activity against SPM-1 beta lactamase produced by Pseudomonas aeruginosa in presence of Piperacillin and compound 48; S = susceptible
[16] = Synergistic activity against VIM-1 beta lactamase produced by Escherichia coli in presence of Piperacillin and Tazobactam; type: functional, plasmodium aeruginosa; conditions: Pseudomonas aeruginosa; procedure, shortened: as §2
[17] = Synergic activity against IMP-1 beta lactamase produced by Escherichia coli in presence of Piperacillin and Tazobactam; type: functional; procedure, shortened: as §2
Pseudomonas aeruginosa [18] = test: Synergistic activity against VIM-7 beta lactamase produced by Pseudomonas aeruginosa in presence of Piperacillin and compound 48; R = Resistant
Pseudomonas aeruginosa [19] = test: Synergistic activity against VIM-1 beta lactamase produced by Pseudomonas aeruginosa in presence of Piperacillin and compound 48; S = susceptible
[20] = Synergic activity against IMP-1 beta lactamase produced by Escherichia coli in presence of Piperacillin; type: functional; procedure, shortened: as §2
Pseudomonas aeruginosa [21] = test: Synergistic activity against VIM-1 beta lactamase produced by Pseudomonas aeruginosa in presence of Piperacillin; R = Resistant
Pseudomonas aeruginosa [22] = test: Synergistic activity against SPM-1 beta lactamase produced by Pseudomonas aeruginosa in presence of Piperacillin and Tazobactam; S = susceptible
[23] = Synergistic activity against VIM-7 beta lactamase produced by Escherichia coli in presence of Piperacillin and DVRII183; type: functional, plasmodium aeruginosa; conditions: Pseudomonas aeruginosa; procedure, shortened: as §2
[24] = Synergistic activity against SPM-1 beta lactamase produced by Pseudomonas aeruginosa in presence of Piperacillin and DVRII183
[25] = Synergistic activity against SPM-1 beta lactamase produced by Pseudomonas aeruginosa in presence of Piperacillin
Pseudomonas aeruginosa [26] = test: Synergistic activity against SPM-1 beta lactamase produced by Pseudomonas aeruginosa in presence of Piperacillin; S = susceptible
[27] = Synergistic activity against VIM-7 beta lactamase produced by Escherichia coli in presence of Piperacillin and Tazobactam; type: functional, plasmodium aeruginosa; conditions: Pseudomonas aeruginosa; procedure, shortened: as §2
[28] = Synergic activity against IMP-1 beta lactamase produced by Escherichia coli in presence of Piperacillin and DVRII183; type: functional; procedure, shortened: as §2
[29] = Synergic activity against IMP-1 beta lactamase produced by Escherichia coli was determined in presence of Piperacillin; type: functional

SMILES: CC1(C)[C@H](C(=O)O)N2C(=O)[C@@H](CO)[C@H]2S1(=O)=O
IC50 (Beta-lactamase L1): 72.3 µM | MIC [1]: 1 µg/mL | MIC (Staphylococcus aureus): 1 µg/mL | MIC [2]: 0.125 µg/mL (≈ 0.475 µM) | IC50 [3]: > 200 µM

SMILES: CC1(C)S[C@@H]2[C@H](CS)C(=O)N2[C@H]1C(=O)O
IC50 (Beta-lactamase L1): 32.1 µM | MIC [1]: > 128 µg/mL | Activity (Escherichia coli [4]): Susceptible | Activity (Pseudomonas aeruginosa [5]): Resistant | Activity (Pseudomonas aeruginosa [6]): Resistant | MIC (Staphylococcus aureus): 2 µg/mL | IC50 (Beta-lactamase TEM): 601 µM | MIC [2]: 2 µg/mL (≈ 8.09 µM) | IC50 [3]: 2.9 µM | Activity (Pseudomonas aeruginosa [7]): Resistant

SMILES: CC1(C)[C@H](C(=O)O)N2C(=O)[C@H](CO)[C@H]2S1(=O)=O
IC50 (Beta-lactamase L1): > 200 µM | MIC [1]: 8 µg/mL | MIC (Staphylococcus aureus): 2 µg/mL | MIC [2]: 0.25 µg/mL (≈ 0.95 µM) | IC50 [3]: > 200 µM

SMILES: CC1(C)[C@H](C(=O)O)N2C(=O)[C@@H](CS)[C@H]2S1(=O)=O
IC50 (Beta-lactamase L1): 0.1 µM | Activity (Pseudomonas aeruginosa [8]): Resistant | MIC [9]: > 128 µg/mL | Activity (Escherichia coli [10]): Susceptible | MIC [11]: > 128 µg/mL | Activity (Escherichia coli [12]): Susceptible | MIC [1]: 8 µg/mL | MIC [13]: 128 µg/mL | Activity (Escherichia coli [4]): Susceptible | Activity (Pseudomonas aeruginosa [6]): Resistant | MIC (Staphylococcus aureus): 2 µg/mL | MIC [14]: 64 µg/mL | Activity (Pseudomonas aeruginosa [15]): Susceptible | MIC [16]: > 128 µg/mL | MIC [17]: 8 µg/mL | Activity (Pseudomonas aeruginosa [18]): Resistant | Activity (Pseudomonas aeruginosa [19]): Susceptible | MIC [20]: 8 µg/mL | Activity (Pseudomonas aeruginosa [21]): Resistant | MIC [2]: 0.25 µg/mL (≈ 0.895 µM) | Activity (Pseudomonas aeruginosa [22]): Susceptible | MIC [23]: > 128 µg/mL | IC50 [3]: 1.4 µM | MIC [24]: 64 µg/mL | MIC [25]: 64 µg/mL | Activity (Pseudomonas aeruginosa [7]): Resistant | Activity (Pseudomonas aeruginosa [26]): Susceptible | MIC [27]: > 128 µg/mL | MIC [28]: 8 µg/mL

SMILES: CC1(C)[C@H](C(=O)O)N2C(=O)[C@H](CS)[C@H]2S1(=O)=O
IC50 (Beta-lactamase L1): 0.3 µM | MIC [1]: 32 µg/mL | Activity (Escherichia coli [4]): Susceptible | Activity (Pseudomonas aeruginosa [5]): Resistant | Activity (Pseudomonas aeruginosa [6]): Resistant | MIC (Staphylococcus aureus): 4 µg/mL | MIC [2]: 0.5 µg/mL (≈ 1.79 µM) | IC50 [3]: 12 µM | Activity (Pseudomonas aeruginosa [7]): Resistant

SMILES: CC1(C)S[C@@H]2[C@@H](CO)C(=O)N2[C@H]1C(=O)O
IC50 (Beta-lactamase L1): > 200 µM | MIC [1]: > 128 µg/mL | MIC (Staphylococcus aureus): 8 µg/mL | IC50 (Beta-lactamase TEM): 275 µM | MIC [2]: 4 µg/mL (≈ 17.3 µM) | IC50 [3]: > 200 µM

IC50 (Beta-lactamase L1): 7.8 µM | IC50 [3]: 21.8 µM
SMILES: O=C(O)c1cccc(C(=O)O)n1 [DIPICOLINIC ACID]

SMILES: C[C@]1(Cn2ccnn2)[C@H](C(=O)[O-])N2C(=O)C[C@H]2S1(=O)=O.[Na+] [TAZOBACTAM SODIUM]
IC50 (Beta-lactamase L1): > 200 µM | Activity (Pseudomonas aeruginosa [8]): Resistant | MIC [9]: > 128 µg/mL | MIC [11]: > 128 µg/mL | MIC [1]: 1 µg/mL | MIC (Staphylococcus aureus): 1 µg/mL | Activity (Pseudomonas aeruginosa [21]): Resistant | MIC [2]: 0.5 µg/mL | IC50 [3]: > 200 µM | MIC [25]: > 128 µg/mL | MIC [29]: > 128 µg/mL
